Reference: ChEMBL document CHEMBL1123648, “Synthesis, chemical reactivity, and antileukemic activity of 5-substituted 6,7-bis(hydroxymethyl)pyrrolo[1,2-c]thiazole biscarbamates and the corresponding sulfoxides and sulfones” (1987)

Legend:
P388 [1] = assay: Log cell population relative to cell population at the beginning of treatment compared to control group B at a dose of 6.25 mg/kg; format: functional, Mus musculus
[2] = Antileukemic activity against Murine P388 lymphocytic leukemia, body weight difference of the test animals compared to control group B animals at a dose of 100 mg/kg; format: functional, Mus musculus; parameters: unit not given here
Summary of the method: (§1)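 CD2F1 mice implanted intraperitoneally with ascitic fluid carrying ca. 1×10^6 P388 cells, under the NCI protocol. Dosing was intraperitoneal, starting 24 h after inoculation, then every 24 h for five doses in total. The body weight difference of treated mice is taken against untreated controls. Toxicity day survivors are the mice alive at day five out of those tested.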

[3] = Percent increase in life span of test animals compared to untreated tumor-bearing control group B animals at a dose of 12.5 mg/kg; format: functional; settings: Mus musculus
[4] = Percent increase in life span of test animals compared to untreated tumor-bearing control group C animals at a dose of 6.25 mg/kg; format: functional; settings: Mus musculus
[5] = Log cell population relative to cell population at the beginning of treatment compared to control group C at a dose of 100 mg/kg; format: functional, Mus musculus
[6] = Percent increase in life span of test animals compared to untreated tumor-bearing control group C animals at a dose of 25 mg/kg; format: functional; settings: Mus musculus
[7] = Antileukemic activity against Murine P388 lymphocytic leukemia, body weight difference of the test animals compared to control group A animals at a dose of 100 mg/kg; format: functional, Mus musculus; parameters: unit not given here; summary of the method: as §1
[8] = Percent increase in life span of test animals compared to untreated tumor-bearing control group A animals at a dose of 100 mg/kg; format: functional; settings: Mus musculus
[9] = Percent increase in life span of test animals compared to untreated tumor-bearing control group A animals at a dose of 50 mg/kg; format: functional; settings: Mus musculus
[10] = Percent increase in life span of test animals compared to untreated tumor-bearing control group A animals at a dose of 6.25 mg/kg; format: functional; settings: Mus musculus
[11] = Percent increase in life span of test animals compared to untreated tumor-bearing control group B animals at a dose of 100 mg/kg; format: functional; settings: Mus musculus
P388 [12] = assay: Log cell population relative to cell population at the beginning of treatment compared to control group C at a dose of 50 mg/kg; format: functional, Mus musculus
P388 [13] = assay: Log cell population relative to cell population at the beginning of treatment compared to control group C at a dose of 25 mg/kg; format: functional, Mus musculus
P388 [14] = assay: Log cell population relative to cell population at the beginning of treatment compared to control group B at a dose of 12.5 mg/kg; format: functional, Mus musculus
[15] = Toxicity day survivors expressed as number of animals that survived to day five/ number of test animals under control group A at a dose of 25 mg/kg; 6 survived out of 6; format: functional, Mus musculus
[16] = Antileukemic activity against Murine P388 lymphocytic leukemia, body weight difference of the test animals compared to control group C animals at a dose of 25 mg/kg; format: functional, Mus musculus; summary of the method: as §1
[17] = Toxicity day survivors expressed as number of animals that survived to day five/ number of test animals under control group C at a dose of 25 mg/kg; 6 survived out of 6; format: functional, Mus musculus

CC(C)NC(=O)OCc1c(COC(=O)NC(C)C)c(-c2ccc(Cl)c(Cl)c2)n2c1CCC2
KE (P388 [1]): 0.69
BWD [2]: -4.6
ILS at 12.5 mg/kg [3]: 45%
ILS at 6.25 mg/kg [4]: 26%
KE [5]: >6.68
ILS at 25 mg/kg [6]: 55%
BWD [7]: -4.2
ILS at 100 mg/kg [8]: 48%
ILS at 50 mg/kg [9]: 97%
ILS at 6.25 mg/kg [10]: 51%
ILS at 100 mg/kg [11]: -14%
KE (P388 [12]): 5.27
KE (P388 [13]): 1.85
KE (P388 [14]): 1.08
TDS [15]: 6
BWD [16]: -1.4
TDS [17]: 6
